According to PubChem BioAssay AID493150 (Broad Institute, 2011):
Values joined by “and” are separate entries in the source; they are usually repeats but may differ in a detail not shown here. Equal entries are not always repeated. Records with an inconclusive call do not appear. Active and inactive are the calls of the source.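 How the source made its calls: active means compound whose fitted half-maximal growth inhibition concentration stays within ten times its top tested dose in every replicate test; inconclusive means replicate tests disagree, or flat partial inhibition, or poor curve fit; inactive means every replicate test inactive, including wrong-direction or flat responses.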

Tests used:
[1] = Candida CaCi-2 growth reduction under fluconazole – CaCi-2 strain, Alamar Blue, dry powder, set 5, confirmation (AID 493150); details: C. albicans CaCi-2 + fluconazole, Alamar Blue growth, 48 h
Summary of the method: (§1)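 Test system: clinical Candida albicans isolate CaCi-2, resistant to fluconazole; Medium: RPMI/MOPS defined medium; Times: 48 h humidified 37 °C exposure, 2 h room-temperature dye step; Measured by: Alamar Blue fluorescence, Ex 544/Em 590 nm.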

[2] = system: C. albicans CaCi-2 (fluconazole-resistant clinical isolate) + fluconazole, Alamar Blue growth, 48 h; test: as above
Summary of the method: as §1

SMILES | activity change, negative = inhibition ([1]; at 12 µM (top of the series)) | AC50 [2] | other results
c1ccc(-c2nn(Cc3ncco3)c3ccccc23)cc1 | 1.86% (inactive) |  | 
COC(=O)Cn1nc(-c2cncnc2)c2ccccc21 |  |  | activity change, negative = inhibition ([1]; at 10 µM (top of the series)): -5.14% (inactive)
CCOC(=O)Cn1nc(-c2ccccc2)c2ccccc21 | 4.8% (inactive) |  | 
COC(=O)Cn1nc(-c2ccccc2)c2cc(C)ccc21 |  | 3.28 µM | 
COC(=O)Cn1c2ccccc2c2nc3n(c(=O)c21)CCS3 |  | 3.83 µM | 
COC(=O)CCn1nc(-c2ccccc2)c2ccccc21 | 1.2% (inactive) |  | 
COC(=O)Cn1nc(-c2ccccc2)c2ccccc21 |  | 1.2 µM | 
COC(=O)Cn1nc(-c2ccccc2OC)c2ccccc21 |  | 6.22 µM | 
COC(=O)Cn1nc(-c2ccc(OC)cc2)c2ccccc21 |  | 4.22 µM | 
c1ccc(-c2nn(Cc3nn[nH]n3)c3ccccc23)cc1 | -7.06% (inactive) |  | 
COC(=O)Cn1nc(-c2ccccc2)c2ccc(C#N)cc21 | -14.7% (inactive) |  | 
COC(=O)Cn1nc(-c2ccccc2)c2cc(F)ccc21 |  | 4.63 µM | 
COC(=O)Cn1nc(-c2cccc(F)c2)c2ccccc21 |  | 1.41 µM | 
N#CCn1nc(-c2ccccc2)c2ccccc21 | -18.5% (inactive) |  | 
COC(=O)Cn1nc(-c2ccccc2)c2ccc(F)cc21 |  | 5.1 µM | 
O=C(Cn1nc(-c2ccccc2)c2ccccc21)Oc1ccccc1 | -4.43% (inactive) |  | 
O=C(Cn1c2ccccc2c2nc3n(c(=O)c21)CCS3)N1CCCC1 |  | 1.04 µM and 1.87 µM | 
COC(=O)Cn1nc(-c2ccc(C(F)(F)F)cc2)c2ccccc21 | -0.629% (inactive) |  | 
COC(=O)Cn1nc(-c2cccc(OC)c2)c2ccccc21 |  | 0.44 µM | 
CC(C)OC(=O)Cn1nc(-c2ccccc2)c2ccccc21 | 11.7% (inactive) |  | 
COC(=O)Cn1nc(-c2cccc(C)c2)c2ccccc21 |  | 0.647 µM | 
COC(=O)Cn1nc(-c2ccccc2)c2ccc(C)cc21 |  | 3.14 µM | 
COC(=O)Cn1nc(-c2ccc(F)cc2)c2ccccc21 |  | 5.61 µM | 
CC(C)(C)OC(=O)Cn1nc(-c2ccccc2)c2ccccc21 | 17.1% (inactive) |  | 
COCCn1nc(-c2ccccc2)c2ccccc21 | -9.42% (inactive) |  | 
COC(=O)Cn1nc(-c2ccccc2)c2ccc(Cl)cc21 |  | 3.79 µM | 
COC(=O)Cn1nc(-c2ccccc2)c2cc(OC)ccc21 |  | 10.4 µM | 
COC(=O)Cn1nc(-c2ccccc2)c2ccc(OC)cc21 |  | 7.51 µM | 
